NPY1 pot ag – potentiates or activates human NPY-Y1 receptor. activation, % at 3.6 µM. 220,000 compounds, 0.37% hits. NPY-Y1 expressing cells, potentiator/agonist activation; in the data active means activation above about 33%, passing the limit was not always enough;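 further: cells stimulated with NPY at EC10 then isoproterenol at EC100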
NPY2 pot ag – potentiates or activates human NPY-Y2 receptor. cells expressing NPY-Y2, potentiator/agonist read-out. activation, % at 3.6 µM. 220,000 compounds, 0.45% hits; in the data active means activation above about 27%;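 further: cells stimulated with NPY near EC25 plus isoproterenol at EC100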
Hsp70 activator – transcriptional activators of Hsp70; HeLa Hsp70 promoter luciferase reporter, luminescence; scaled: vehicle 0, proteasome-inhibitor control 100%; activation, % at 10 µM; 200,000 compounds, 0.04% hits; AID 1203;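 active means activation above the mean across all tested compounds plus 3 SD, cutoff set per campaign, cut at about 5.5% in these data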
NPY-Y2 antag – NPY-Y2 (human) receptor antagonism | P49146 | inhibition, % at 2.7 µM | NPY-Y2 expressing cells, antagonist mode | 140,000 compounds, 0.99% hits; in the data active means inhibition above about 17%
Wee1 degr inh – human Wee1 degradation inhibition, primary screen | reporter increase, % at 5 µM | HeLa Luc-Wee1K328M stability, luciferase luminescence; 100% = proteasome inhibitor MG132 effect | P30291 | 220,000 compounds, 1.2% hits;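 active means activation above the mean of all tested compounds plus 3 SD, set per screening run, cut at about 8.8% in these data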;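 further: cells exposed to compound for 20 h before luminescence read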
Target sequence (P30291 whole entry K328M): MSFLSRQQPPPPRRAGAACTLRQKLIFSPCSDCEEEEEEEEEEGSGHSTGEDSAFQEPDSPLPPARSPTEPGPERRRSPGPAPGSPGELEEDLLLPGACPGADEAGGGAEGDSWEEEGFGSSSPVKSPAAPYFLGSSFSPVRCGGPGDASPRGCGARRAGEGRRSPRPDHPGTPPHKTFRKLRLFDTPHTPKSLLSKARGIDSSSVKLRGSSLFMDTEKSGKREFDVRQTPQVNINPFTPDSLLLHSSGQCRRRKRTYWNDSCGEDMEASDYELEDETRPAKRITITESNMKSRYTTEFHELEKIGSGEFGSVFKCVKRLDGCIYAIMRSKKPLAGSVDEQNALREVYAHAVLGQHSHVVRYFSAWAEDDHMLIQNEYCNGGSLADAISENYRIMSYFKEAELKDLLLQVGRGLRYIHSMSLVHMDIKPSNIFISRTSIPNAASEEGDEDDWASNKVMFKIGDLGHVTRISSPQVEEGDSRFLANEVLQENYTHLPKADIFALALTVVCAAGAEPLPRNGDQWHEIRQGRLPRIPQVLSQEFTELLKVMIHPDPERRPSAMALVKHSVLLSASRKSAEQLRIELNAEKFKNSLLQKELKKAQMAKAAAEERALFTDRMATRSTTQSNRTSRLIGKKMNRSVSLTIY
NPY-Y1 antag – NPY-Y1 (human) receptor antagonism; HEK293-CNG Y1 cells, membrane potential fluorescence; NPY at EC95, then isoproterenol; inhibition, % at 3.6 µM; 200,000 compounds, 1% hits; AID 1040;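 active means inhibition above the campaign mean inhibition of all tested compounds plus 3 SD, cut at about 20% in these data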
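Material: Y1- and CNG-channel-expressing HEK293 cells / Probe or stimulus: NPY 25 nM then isoproterenol 1 µM plus Ro 20-1724 25 µM / Doses: 3.6 µM single dose, DMSO 0.4% / Schedule: compound incubation 1 h at room temperature, readout 45 min post-stimulation / Signal: membrane potential fluorescence / Benchmarks: isoproterenol-only wells as full block versus NPY-plus-isoproterenol wells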
Hits are given with their value; 0 = inactive; - = no result shown. Sampled rows, rich in hits. Any-hit rate of the full collection: about 3%.

SMILES | NPY1 pot ag | NPY2 pot ag | Hsp70 activator | NPY-Y2 antag | Wee1 degr inh | NPY-Y1 antag
Cc1ccc(C)c(NC(=O)CSc2nc(N)c(NC(=O)c3cccs3)c(=O)[nH]2)c1 | 0 | 0 | 0 | 0 | 0 | 0
COc1ccccc1C(=O)N=c1sc2c(C)ccc(OC)c2n1C | 0 | 0 | - | - | 0 | -
Cc1cccc2nc(-c3ccco3)c(Nc3ccc4c(c3)OCO4)n12 | 0 | 0 | 0 | - | 0 | 0
CCOc1cccc2c1OC(c1cc(OC)c(OC)c(OC)c1)N1N=C(c3ccc(C)o3)CC21 (stereo not given) | 0 | 0 | 0 | 0 | 0 | 0
N=c1n(CCN2CCCCC2)c2ccccc2n1CC(O)COc1ccccc1 (stereo not given) | 0 | 0 | 0 | 60 | 0 | 49
O=C(NCCC1=CCCCC1)C(c1ccccc1)c1ccccc1 | 0 | 0 | 0 | 0 | 0 | 28
O=C(NCCN1CCN(c2ccccc2)CC1)C1CCN(S(=O)(=O)N2CCOCC2)CC1 | 31.8 | 0 | 0 | 0 | 0 | 0
COC(=O)COc1ccc2c(-c3ccc(OC)cc3)cc(=O)oc2c1 | 98.5 | 98.4 | 0 | 0 | 0 | 0
CS(=O)(=O)N(Cc1ccco1)Cc1ccccc1Cl | 0 | 0 | 0 | 0 | 0 | 0
O=C(C1CCCCC1)N(Cc1nc2sc3c(c2c(=O)[nH]1)CCCC3)Cc1cccs1 | 0 | 0 | 0 | 0 | 0 | 0
CC(=O)c1cn(Cc2ccccc2)c(=O)[nH]c1=O | 0 | 0 | 0 | - | 0 | 0
CCCOC(=O)c1ccc(NC(=O)c2cc(OC)c(OC)c(OC)c2Br)cc1 | 0 | 0 | 0 | 0 | 0 | 0
CNC(=S)NNC(=O)c1ccccc1F | 0 | 0 | 0 | - | 0 | 0
Cc1c(O)c(CN(C)C)cc2c1oc(=O)c1ccccc12 | 84 | 51 | - | - | 0 | -
CC/C(=N\NC(=O)c1ccc(N(C)C)cc1)c1ccccc1 | 0 | 0 | 0 | 0 | 9.5 | 0
O=C(NC(=O)c1ccccc1Cl)Nc1ccc(-c2cnco2)cc1 | 0 | 0 | - | - | 10.0 | -
CCC(C)(C)C1CCc2[nH]nc(C(=O)N/N=C(\C)c3ccco3)c2C1 (stereo not given) | 0 | 0 | - | - | 0 | -
CCCCn1c(=N)n(CC(O)COc2ccc(C)cc2)c2ccccc21 (stereo not given) | 0 | 0 | 0 | 47 | 0 | 61
CC(C)[C@H](NC(=O)[C@H](CC(=O)O)NC(=O)[C@H](CCCCN)NC(=O)[C@@H](N)CCCN=C(N)N)C(=O)N[C@@H](Cc1ccc(O)cc1)C(=O)O | - | 0 | 0 | 0 | 0 | -
Cc1cc(C)cc(NC(=O)CCCSc2nc3ccccc3[nH]2)c1 | 0 | 0 | 0 | 0 | 0 | 0
O=C(NCc1cccs1)C1CCCN1C(=O)Nc1ccccc1 (stereo not given) | 110.5 | 102.0 | 0 | 0 | 0 | 0
O=[N+]([O-])c1ccc(O)c(C2=NNC(c3ccccc3F)C2)c1 (stereo not given) | 0 | 0 | - | - | 9.6 | -
COc1cc(Cl)c(C)cc1NC(=S)NN | 0 | 0 | 0 | - | 0 | 0
COc1ccc2c(c1)c(CC(=O)Nc1ccccc1OC)c(C)n2C(=O)c1ccc(Cl)cc1 | 0 | 0 | 0 | 18 | 0 | 20
COc1ccc(CNc2nc3ccccc3n2CCN2CCCCC2)c(OC)c1 | 0 | 0 | 0 | 26 | 0 | 29
SMILES | NPY1 pot ag | NPY2 pot ag | Hsp70 activator | NPY-Y2 antag | Wee1 degr inh | NPY-Y1 antag
O=C(CSc1nccc(=O)[nH]1)NCc1ccc(Cl)cc1 | 0 | 0 | 0 | - | 9.3 | 0
O=C(/C(=C/c1ccc(Cl)cc1)c1nc2ccccc2[nH]1)c1cccs1 | 0 | 0 | 0 | 45.5 | 0 | 23.4
Cc1ncsc1C(=O)N1N=C2/C(=C/c3ccc(N4CCOCC4)cc3)CCCC2C1c1ccc(N2CCOCC2)cc1 (stereo not given) | 0 | 0 | 0 | 0 | 9.0 | 0
COc1cc(S(=O)(=O)NCc2ccc3c(c2)OCO3)ccc1Cl | 0 | 0 | 0 | 0 | 0 | 0
Cc1ccc(CNC(=O)CSc2nc3c(sc4ccccc43)c(=O)n2CCCN2CCCC2)cc1 | 0 | 0 | 0 | - | 0 | 20.7
Oc1ccccc1-c1nc(/C=C/c2ccccc2)nn1-c1ccccc1 | 0 | 0 | 0 | 0 | 9.6 | 0
O=C(Nc1ccc([N+](=O)[O-])cn1)c1ccc(Br)o1 | 0 | 0 | 0 | 0 | 10 | 0
Cc1cc(C)cc(-n2nnn(C3C/C(=N/NC(N)=S)C4OCC3O4)c2=S)c1 (stereo not given) | 0 | 0 | 0 | - | 0 | 0
Cc1c(Cl)c(C(F)(F)F)nn1CC(=O)NCc1ccco1 | 0 | 0 | 0 | - | 0 | 0
O=C(NCc1ccccc1)NC1CCS(=O)(=O)C1 (stereo not given) | 0 | 0 | 0 | - | 0 | 0
COc1cc(C(F)(F)F)nc2ccc(C#CCOC(=O)Nc3ccccc3)cc12 | 0 | 0 | - | - | 0 | -
CC(=O)Oc1ccc2c(=O)c(-c3nc4ccccc4s3)coc2c1 | 0 | 0 | 0 | - | 9.1 | 0
Cc1ccccc1OCC(=O)Nc1ccc2c(c1)Cc1ccccc1-2 | 0 | 0 | 0 | 19 | 0 | 32
O=C(Nc1ccccc1)C1=C(c2ccccc2)S(=O)(=O)CCS1(=O)=O | 64.3 | 45.5 | 0 | - | 0 | 0
COc1ccc(C[C@H]2CN3C(=NC[C@@H]3C(C)C)N2CCNC(=O)CCC2CCCCC2)cc1 | 0 | 0 | 0 | - | 0 | 0
COC(=O)COc1ccc2c(-c3cccc([N+](=O)[O-])c3)cc(=O)oc2c1 | 0 | 0 | 0 | 0 | 0 | 0
Cc1cc(C(C)(C)C)oc1C(=O)N(CC(=O)NC1CCCC1)Cc1ccccc1Cl | 0 | 0 | 0 | 27 | 0 | 26
CCN(CC)Cc1ccccc1Sc1ccccc1 | 0 | 0 | 0 | 0 | 0 | 0
CC(=O)Nc1ccc2c(COC(=O)CC3Sc4ccccc4NC3=O)cc(=O)oc2c1 (stereo not given) | 0 | 0 | 0 | - | 0 | 0
CC12CC3CC(C)(C1)CC(CN)(C3)C2 | 37 | 34 | 0 | 0 | 0 | 0
Cc1ccc(/C=N/NC(=O)c2ccoc2C)o1 | 0 | 0 | 0 | 0 | 0 | 0
Cc1cc(C)n2nc(-c3cccnc3)nc2n1 | 0 | 0 | 0 | 0 | 0 | 0
Cc1ccc2nc(SC(C)C(=O)N3CC(C)OC(C)C3)[nH]c2c1 (stereo not given) | 0 | 0 | 0 | - | 0 | 21
COc1cc(Cl)c(C)cc1NC(=O)COC(=O)C(NS(=O)(=O)c1ccc(Cl)cc1)C(C)O (stereo not given) | 0 | 0 | 0 | 0 | 0 | 0
COc1cccc(CN2CCN(Cc3ccc(C#CC(C)(C)O)s3)CC2CCO)c1 (stereo not given) | 0 | 0 | 0 | - | 10 | 0
Cc1cc(F)ccc1S(=O)(=O)N1CCCOC1CNC(=O)C(=O)NCc1ccco1 (stereo not given) | 0 | 0 | 0 | 0 | 9.1 | 0
COc1cccc(CNc2nc3ccccc3n2CCN2CCCCC2)c1OC | 0 | 0 | 0 | 25 | 0 | 42
Cc1cc(OCCCCN2C(=O)NC(C)(C)C2=O)ccc1[N+](=O)[O-] | 0 | 0 | 0 | - | 0 | 0
COc1cccc(C(=O)Nc2ccccc2)c1 | 0 | 0 | 0 | 0 | 0 | 0
Clc1ccc(-c2ccc(SCc3ccccn3)nn2)cc1 | 0 | 0 | 0 | 0 | 10 | 0
